Autophagy mod: autophagy modulators in MEF cells, primary screen, imaging, high-content, MEF GFP-LC3. MEF GFP-LC3 puncta imaging; test concentration mostly 10 µM. calls only at 10 µM (by protocol). AID 463193, 2010. hit rate 0.98% among 190,000;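 active = percentage of spot-positive cells more than 3 SD above its plate mean, without a fluorescence outlier flag or 80% toxicity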;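 note: spot-positive cell cutoff set from DMSO-treated cells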
CHOP inh: inhibitors of CHOP promoter induction, primary screen, cell-based, unfolded protein response, luciferase reporter. CHO-K1 CHOP-promoter luciferase, tunicamycin-induced, 15-18 h. hit rate 3.8% among 220,000. inhibition, % at 10 µM. AID 2732, 2010;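 active = compounds that reduced the stress-induced luciferase reporter signal by more than about 70% of percent inhibition, limit read from the data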;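 note: 0% = tunicamycin plus vehicle and 100% = wells without tunicamycin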
Lmaj promast: Leishmania major promastigote growth inhibition, primary screen | AID 1063, 2008 | inhibition, % at 10 µM | Leishmania major promastigotes, resazurin fluorescence viability | hit rate 9% among 200,000; in the data active = inhibition above about 50%;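 note: promastigotes grown with compound for 44 hours at 28 °C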
MT stabilizer: microtubule stabilizers in HeLa cells, primary screen, imaging, high-content imaging; HeLa tubulin immunostaining HCS, 24 h; share of cells brighter than vehicle mean+2SD; % tubulin-high responders, % at 10 µM; hit rate 0.83% among 200,000;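 active = plate Z-score above 3 for both tubulin-high and condensed-nucleus cell shares, with cell loss under 80%, at 10 µM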;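 note: anti alpha tubulin signal scored within the nucleus-defined area of each cell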
Dynein cargo inh: inhibitors of GR-EGFP nuclear translocation, primary screen, dynein cargo transport inhibitor project, imaging, high-content, 3617.4 mouse cells; hit rate 0.47% among 220,000; test concentration mostly 20 µM; stimulated with dexamethasone, 1 µM; hits give low values; z-score, hits read low; AID 1381, 2008;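 active = plate z-score of nuclear minus cytoplasmic receptor signal below a set negative limit, without overly bright fluorescence or cell loss, cut at about -3.5 in these data, passing the limit was not always enough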;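 note: z-score of nuclear minus cytoplasmic ring GR-EGFP intensity difference per well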
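Buffer or medium: Induction medium lacking tetracycline, stripped serum | Also added: Dexamethasone agonist, 1.0 µM final, for 30 min | Timing: 48 h induction, 1 h compound, 30 min dex at 37 °C | Detection: Formaldehyde fixation, Hoechst nuclear stain, 10x automated fluorescence imaging | Measure: Nuclear versus cytoplasmic GR-EGFP signal, averaged per well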
b-catenin transl: modulators of beta-catenin nuclear translocation, primary screen, imaging, HeLa cells, immunofluorescence, high-content; nuclear translocation activity, % at 5 µM; hit rate 0.3% among 190,000; AID 1665, 2009;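 active = nuclear translocation activity above 50% at 5 µM, with a well cell count of 50 or more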;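 note: per-cell ratio of nuclear to cytoplasmic median beta-catenin stain intensity; plate controls were DMSO negative control for no effect and GSK-3 inhibitor IX positive control for full effect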
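Test system: HeLa cells, endogenous beta-catenin; Compound: single 5 µM dose plus 0.02–20 µM confirmation series; Times: compound exposure 24 h at 37°C; Signal: fluorescence imaging of beta-catenin antibody stain plus DAPI; Read-out: % activation, nuclear-to-cytoplasmic median beta-catenin signal ratio per cell.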
Numbers without * were called inactive. Shown are actives, neighbours in structure and some others; about 12% of the full set was active somewhere.

For Clc1cccc(CSc2nnc(-c3ccccn3)n2Cc2ccco2)c1 the results were Autophagy mod inactive, CHOP inh 13, Lmaj promast 21, MT stabilizer 6, Dynein cargo inh -2.1 and b-catenin transl 0.
For Cc1ccc(S(=O)(=O)Nc2nc(C)c(NC(=O)Nc3ccc(Cl)cc3Cl)s2)cc1 the results were Autophagy mod inactive, CHOP inh 25, Lmaj promast -7, MT stabilizer 4, Dynein cargo inh 0.3 and b-catenin transl 0.
CCOc1ccc(C2=Nn3c(nnc3-c3ccccc3OC)SC2)cc1 was read as Autophagy mod inactive, Lmaj promast 14, MT stabilizer 19*, Dynein cargo inh -0.55 and b-catenin transl 46.
Screening Cc1cccc(OCC(=O)NNc2c3ccccc3nc3ccccc23)c1 returned Autophagy mod inactive, CHOP inh 52, Lmaj promast 40, MT stabilizer 1, Dynein cargo inh -1.1 and b-catenin transl -1.
For CCOC(=O)N1CCN(C(=O)c2sc3nc(-c4ccc(F)cc4)cn3c2C)CC1 the results were Autophagy mod inactive, CHOP inh -5, Lmaj promast 1, MT stabilizer 3 and Dynein cargo inh 4.8.
`NC(N)=NC1=NC(=O)C(Cc2ccccc2)S1` (centres undefined) gave Autophagy mod inactive, CHOP inh 3, Lmaj promast -7, MT stabilizer 2, Dynein cargo inh 0.16 and b-catenin transl 0.
COc1cc(/C=C2/CCC/C(=C\c3cc(O)c(OC)c(Cl)c3)C2=O)cc(Cl)c1O was read as Autophagy mod inactive, CHOP inh 80*, Lmaj promast 91*, MT stabilizer 5 and Dynein cargo inh -2.8.
Screening CC(C)c1ccc(/C=C(\c2nc3ccccc3[nH]2)S(=O)(=O)c2ccccc2)cc1 returned Autophagy mod inactive, CHOP inh 33, Lmaj promast 100*, MT stabilizer 27*, Dynein cargo inh -3.4 and b-catenin transl 27.
Screening Cc1nc(C)c2c(=O)cc(-c3ccccc3)[nH]c2n1 returned Autophagy mod inactive, Lmaj promast 13, MT stabilizer 43*, Dynein cargo inh -0.5 and b-catenin transl 38.
Screening S=C1NCN(Cc2cccnc2)CN1Cc1ccccc1 returned CHOP inh 13, Dynein cargo inh -0.46 and b-catenin transl 2.
Screening Fc1ccc(-c2csc3ncnc(N4CCc5ccccc5C4)c23)cc1 returned Autophagy mod inactive, CHOP inh 24, Lmaj promast 67*, MT stabilizer 4, Dynein cargo inh -0.91 and b-catenin transl 0.
For CC(NC(=O)c1cc(S(=O)(=O)N(C)C)ccc1N1CCCC1)C1CC2CCC1C2 (centres undefined) the results were Autophagy mod inactive, CHOP inh 24, Lmaj promast 25, MT stabilizer 2, Dynein cargo inh 0.63 and b-catenin transl 0.
C=CCn1c(SCc2nc3cc(C(=O)OC)ccc3c(=O)[nH]2)nc2sc(CC)cc2c1=O was read as Autophagy mod inactive, CHOP inh 72*, Lmaj promast 59*, MT stabilizer 1, Dynein cargo inh -0.63 and b-catenin transl 1.
Screening COc1ccc(OC)c(Nc2nc(-c3cccc([N+](=O)[O-])c3)nc3ccccc23)c1 returned Autophagy mod active, CHOP inh 65, Lmaj promast 3, MT stabilizer 1, Dynein cargo inh -0.91 and b-catenin transl -1.
`COCCn1c(SCC(=O)Nc2ccc(OC)cc2)nc2c(oc3ccccc32)c1=O` gave Autophagy mod inactive, CHOP inh 48, Lmaj promast 12, MT stabilizer 4, Dynein cargo inh -0.24 and b-catenin transl -3.
Screening O=C(NCc1ccccc1Cl)c1ccccc1CCc1ccccc1 returned Autophagy mod inactive, CHOP inh 40, Lmaj promast 54*, MT stabilizer 1, Dynein cargo inh -0.4 and b-catenin transl -3.
`CC(=O)/C(=N/Nc1ccccc1[N+](=O)[O-])N1CCCc2ccccc21` gave CHOP inh 14, Dynein cargo inh 0.31 and b-catenin transl 2.
For CSc1ccc(/C=C(\C#N)C(=O)NC2CCCCC2)cc1 the results were Autophagy mod inactive, CHOP inh 32, Lmaj promast -1, MT stabilizer 3, Dynein cargo inh 0.27 and b-catenin transl 2.
Screening CCCc1[nH]n(-c2ccc([N+](=O)[O-])cc2)c(=O)c1C(C)=NCc1ccncc1 returned CHOP inh 7, Dynein cargo inh -0.3 and b-catenin transl 1.
Screening c1ccc2c(CNCCN3CCOCC3)cccc2c1 returned Autophagy mod active, CHOP inh 1, Lmaj promast 4, MT stabilizer 1, Dynein cargo inh -0.13 and b-catenin transl -2.
For Cc1ccc(NC2=CC(=O)CC(c3ccccc3)C2)cc1 (centres undefined) the results were Autophagy mod inactive, CHOP inh 12, Lmaj promast -1, MT stabilizer 20*, Dynein cargo inh -0.37 and b-catenin transl 10.
For O=C1C=C(Nc2ccc(Cl)cc2)CC(c2ccccc2)C1 (centres undefined) the results were Autophagy mod inactive, CHOP inh -8, Lmaj promast 3, MT stabilizer 14*, Dynein cargo inh -1.4 and b-catenin transl 126*.
For CCOc1ccc(-c2nc(CSCC(=O)NC3CCCc4ccccc43)c(C)o2)cc1 (centres undefined) the results were Autophagy mod inactive, CHOP inh 87*, Lmaj promast 4, MT stabilizer 2 and Dynein cargo inh -0.9.
For Cc1ccc(/C=C(\C#N)c2nc3ccccc3[nH]2)s1 the results were Autophagy mod inactive, CHOP inh 44, Lmaj promast 23, MT stabilizer 4, Dynein cargo inh 0.76 and b-catenin transl -2.
